# Screening results as filed in PubChem BioAssay.
# Most compounds without a hit are left out; they make up all but 2.3% or so of the library.
# TRPC4 potent: allosteric potentiators of mouse TRPC4 channel. Q9QUQ5. HEK293 TRPC4beta/mu-opioid, DAMGO EC20, Fluo-4 Ca2+ flux; stronger effect = higher value. B-score at 10 µM. 310,000 compounds, 0.42% hits. AID 2227;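 active means B-score of calcium response area above 5 SD of library B-scores, with initial fluorescence ratio within 5 SD of library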;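 further: B-score of integrated fluorescence ratio over time as area under calcium response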
# TRPC4 act: activators of mouse TRPC4 channel; Q9QUQ5; HEK293 TRPC4beta/mu-opioid, Fluo4 calcium fluorescence; stronger effect = higher value; B-score at 10 µM; 310,000 compounds, 0.49% hits;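 active means B-score above 5 SD of library B-scores, and initial fluorescence ratio not above library mean plus 5 SD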;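 further: positive B-score marks a calcium rise read as TRPC4 activation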
#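 Technique: kinetic Fluo4 calcium fluorescence; Test system: TRPC4beta and mu-opioid receptor HEK293 stable cells; Measure: B-scored integrated calcium fluorescence ratio; Benchmarks: low control buffer alone, high control maximal DAMGO; Schedule: 45 min room-temperature Fluo4 loading, 110 s read.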
# TRPC6 inhibitor: mouse TRPC6 channel inhibition | Q61143 | HEK293-TRPC6, membrane potential dye, ACh-evoked depolarization; stronger effect = lower value | B-score at 10 µM | 310,000 compounds, 1.1% hits;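 active means B-score under library mean minus 3 SD, initial fluorescence not abnormally high, positive integrated signal ratio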;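 further: B-score derived from integrated fluorescence ratio over the kinetic read; more negative B-score means stronger inhibition of depolarization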
# Target sequence (Q61143 whole entry, looked up): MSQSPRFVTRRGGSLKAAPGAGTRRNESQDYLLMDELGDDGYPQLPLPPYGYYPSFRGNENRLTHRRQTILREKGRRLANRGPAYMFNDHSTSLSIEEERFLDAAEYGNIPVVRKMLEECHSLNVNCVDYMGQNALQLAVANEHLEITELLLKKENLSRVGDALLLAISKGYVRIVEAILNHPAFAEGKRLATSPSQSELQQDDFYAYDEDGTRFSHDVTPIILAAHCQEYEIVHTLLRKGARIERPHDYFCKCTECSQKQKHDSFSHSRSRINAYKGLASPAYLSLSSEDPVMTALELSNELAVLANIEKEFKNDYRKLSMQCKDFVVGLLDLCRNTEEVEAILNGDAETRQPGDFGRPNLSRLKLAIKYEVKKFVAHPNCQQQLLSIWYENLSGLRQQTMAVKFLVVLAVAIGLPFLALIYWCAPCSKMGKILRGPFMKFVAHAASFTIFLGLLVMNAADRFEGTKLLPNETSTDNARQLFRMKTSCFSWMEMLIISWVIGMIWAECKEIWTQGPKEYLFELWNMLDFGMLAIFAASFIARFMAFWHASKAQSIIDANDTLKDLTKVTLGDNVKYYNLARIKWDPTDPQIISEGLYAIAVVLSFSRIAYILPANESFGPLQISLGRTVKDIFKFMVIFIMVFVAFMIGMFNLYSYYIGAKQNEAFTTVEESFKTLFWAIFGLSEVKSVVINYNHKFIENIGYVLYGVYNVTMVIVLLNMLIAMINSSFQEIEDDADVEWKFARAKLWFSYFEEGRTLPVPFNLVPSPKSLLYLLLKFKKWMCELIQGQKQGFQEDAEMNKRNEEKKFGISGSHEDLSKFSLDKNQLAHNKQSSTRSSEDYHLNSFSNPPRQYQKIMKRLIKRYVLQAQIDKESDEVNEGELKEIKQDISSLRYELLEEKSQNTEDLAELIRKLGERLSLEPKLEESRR
# TRPC4 inh: blocks the mouse TRPC4 cation channel; Q9QUQ5; HEK293 TRPC4beta/mu-opioid, DAMGO-evoked Fluo4 calcium flux; stronger effect = lower value; B-score at 10 µM; 300,000 compounds, 0.39% hits;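 active means B-score over 3 SD under the library average, no early fluorescence shift, positive overall ratio signal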
#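 Assay system – HEK293 line stably carrying TRPC4beta and mu-opioid receptor · Doses – single dose · Detection – Fluo4 calcium-dye fluorescence, kinetic read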
# TRPC6 act: activators of mouse TRPC6 channel; Q61143; HEK293-TRPC6 membrane potential dye fluorescence; stronger effect = higher value; B-score at 10 µM; 310,000 compounds, 0.13% hits; AID 2550;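 active means B-score of the integrated fluorescence ratio above library mean plus 3 SD, and starting fluorescence ratio within library mean plus 5 SD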;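 further: higher score means more depolarization so channel activation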
# * = called active by the depositor; i = inactive.
SMILES,TRPC4 potent,TRPC4 act,TRPC6 inhibitor,TRPC4 inh,TRPC6 act
Cc1cc(C)c(C)c(C(=O)C2OC(=O)C(C)(C)C(=O)C2(C)C)c1C (configuration not stated),i,i,i,i,i
CN(Cc1ccccc1)C(=O)c1oc(=O)c2ccccc2c1-c1ccccc1,16*,i,i,i,i
CC1CC(C)CN(CCCNC(=O)C2CCN(S(=O)(=O)N3CCCCC3)CC2)C1 (configuration not stated),i,59*,i,i,i
O=[N+]([O-])c1ccc(C23CC4CC(CC(O)(C4)C2)C3)cc1,i,i,i,-6*,i
Cc1cc(C(=O)Cn2nnc3ccccc3c2=O)c(C)n1-c1ccccc1F,14*,i,i,i,i
Cc1ccc(S(=O)(=O)NCCc2ccncc2)cc1[N+](=O)[O-],i,i,i,i,i
CC(Oc1ccccc1)C(=O)Nc1ccc(NC(=O)c2ccccc2)cc1 (configuration not stated),i,i,i,i,i
CCn1c(=O)cc(OCC(=O)N2CCN(c3cccc(C(F)(F)F)c3)CC2)c2ccccc21,11*,i,i,i,i
CCCCN(CC)CCCNC(=O)c1cn(C)c2ccc(S(=O)(=O)N(C)C3CCCCC3)cc2c1=O,12*,i,i,i,i
COc1ccc(NC(=O)CN(C)CC(=O)Nc2ccc3c(c2)CCC3)cc1,i,i,i,i,i
COc1ccc(CNCc2ccc3c(c2)OCO3)cc1Br,i,43*,i,i,i
C=C1CCN([C@@H](CC(C)C)C(=O)Nc2nc3ccc(Cl)cc3s2)S(=O)(=O)c2ccccc21,i,i,i,i,i
CCOc1ccc(-n2c(SCC(=O)Nc3nccs3)nnc2-c2ccoc2C)cc1,i,i,i,i,i
O=C(NCCc1cnc[nH]1)c1ccc(-c2ccccc2)cc1,i,106*,i,i,i
c1ccc(-c2cnc(SCCN3CCOCC3)n2CC2CCCO2)cc1 (configuration not stated),i,i,i,-5*,i
Nc1cc(C(F)(F)F)ccc1Nc1ccccc1,i,i,i,-6*,i
COc1ccc(C[C@H]2CN3C(=NC[C@@H]3Cc3ccccc3)N2CCNC(=O)CCC2CCCCC2)cc1,i,60*,i,i,i
NC(=O)NCCN1CCN(c2ncc(C(F)(F)F)cc2Cl)CC1,15*,i,i,i,i
NNC(=O)c1cnn(-c2ccccc2)c1-n1cccc1,i,i,i,i,i
O=C(CN1CCC(n2nnc3cc(F)ccc32)CC1)NNC(=O)c1ccccc1,i,i,i,i,i
O=C(C[n+]1cccc(Br)c1)c1ccc(-c2ccccc2)cc1,i,i,i,i,i
O=[N+]([O-])c1cccc(-c2nnc3ccccn23)c1,i,i,i,i,i
CC(=O)NCCn1c(SCc2ccccc2F)nc2ccccc2c1=O,i,i,i,i,i
O=[N+]([O-])c1ccccc1OCCCN1CCc2ccccc2C1,i,i,i,i,i
Cc1cc(C)nc(/N=C(\N)Nc2cccc(OCc3ccccc3)c2)n1,i,i,-5.4*,i,i
SMILES,TRPC4 potent,TRPC4 act,TRPC6 inhibitor,TRPC4 inh,TRPC6 act
CCC(=O)C1CCCN(C(=O)c2cccc(OC3CCN(S(C)(=O)=O)CC3)c2)C1 (configuration not stated),i,i,i,i,i
CCc1ccc(NC(=S)NC2CC3CCCC(C2)N3Cc2ccccc2)cc1 (configuration not stated),i,51*,i,i,i
CC(C)C(=O)N1CCC2(CC1)Oc1ccc(Cl)cc1C(=O)C21CC(c2cccnc2)=NO1 (configuration not stated),i,i,i,i,i
COC(=O)c1ccccc1NC(=O)CN1CCc2ccccc2C1,i,i,i,i,i
O=C(c1ccc(Cl)c(Cl)c1)N(Cc1ccco1)c1ccc(O)cc1,i,i,i,-7*,i
CN(C)C(CNC(=O)C1CC(=O)N(Cc2ccccc2)C1)c1ccccc1 (configuration not stated),i,72*,i,i,i
CCn1nc([N+](=O)[O-])c(C(C#N)c2nc3cc(C(F)(F)F)ccc3s2)c(Cl)c1=O (configuration not stated),i,i,-11*,i,i
CC(=O)OC(C#CCN1CCOCC1)c1ccccc1 (configuration not stated),i,i,i,i,i
